Values after ≈ are worked out from the molar mass of the structure shown.
Tests used:
[1] = tested on: K. pneumoniae ATCC 43,816; assay: Minimum bactericidal concentration; assay type: cell-based, Klebsiella pneumoniae; conditions: lowest concentration reducing at least 99.9 % of growth, plated on LB, 37 °C, 24 h, triplicate
[2] = tested on: E. coli ESBL 1057.1; assay: Minimum bactericidal concentration; assay type: cell-based, Escherichia coli; conditions: lowest concentration reducing at least 99.9 % of growth, plated on LB, 37 °C, 24 h, triplicate
[3] = tested on: A. baumannii Ab-1; assay: MIC, broth microdilution; assay type: cell-based, Acinetobacter baumannii; conditions: MHB II, 10^6 CFU/ml, 37 °C, 24 h, triplicate
Outline: (§1)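 Broth microdilution per CLSI. Strains were freshly plated on LB agar from glycerol stocks; the colistin-resistant lpxD mutant was plated on LB with 10 µg/ml colistin. Inoculum was 10^6 CFU/ml in Mueller Hinton broth II with two-fold dilutions of test compound from 100 to 0.10 µg/ml, incubated at 37 °C for 24 h. MIC was the lowest concentration with no growth.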

[4] = tested on: S. aureus ATCC 29,213; assay: Minimum bactericidal concentration; assay type: cell-based, Staphylococcus aureus; conditions: lowest concentration reducing at least 99.9 % of growth, plated on LB, 37 °C, 24 h, triplicate
[5] = tested on: E. coli ATCC 25,922; assay: MIC, broth microdilution; assay type: cell-based, Escherichia coli; conditions: MHB II, 10^6 CFU/ml, 37 °C, 24 h, triplicate
Outline: as §1

[6] = tested on: A. baumannii Ab-1; assay: Minimum bactericidal concentration; assay type: cell-based, Acinetobacter baumannii; conditions: lowest concentration reducing at least 99.9 % of growth, plated on LB, 37 °C, 24 h, triplicate
[7] = tested on: erythrocytes; conditions: percent hemolysis at 150 μM (table footnote); ref Oddo et al., 2016; cited from earlier work
[8] = tested on: E. coli ATCC 25,922; assay: Minimum bactericidal concentration; assay type: cell-based, Escherichia coli; conditions: lowest concentration reducing at least 99.9 % of growth, plated on LB, 37 °C, 24 h, triplicate
[9] = tested on: K. pneumoniae CG258; assay: Time-kill assay; assay type: cell-based, Klebsiella pneumoniae; conditions: 24 h
Outline: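 Broth without compound was the growth control. Samples taken at 0, 3, 6 and 24 h were diluted and plated on MH II agar for CFU counts. Each curve was run at least in duplicate.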

[10] = tested on: A. baumannii ATCC 19,606; assay: MIC, broth microdilution; assay type: cell-based, Acinetobacter baumannii; conditions: MHB II, 10^6 CFU/ml, 37 °C, 24 h, triplicate
Outline: as §1

[11] = tested on: A. baumannii ATCC 19,606; assay: Minimum bactericidal concentration; assay type: cell-based, Acinetobacter baumannii; conditions: lowest concentration reducing at least 99.9 % of growth, plated on LB, 37 °C, 24 h, triplicate
[12] = tested on: P. aeruginosa (ST175–1); assay: Minimum bactericidal concentration; assay type: cell-based, Pseudomonas aeruginosa; conditions: lowest concentration reducing at least 99.9 % of growth, plated on LB, 37 °C, 24 h, triplicate
[13] = tested on: P. aeruginosa ATCC 27,853; assay: MIC, broth microdilution; assay type: cell-based, Pseudomonas aeruginosa; conditions: MHB II, 10^6 CFU/ml, 37 °C, 24 h, triplicate
Outline: as §1

[14] = tested on: E. coli ESBL 1057.1; assay: MIC, broth microdilution; assay type: cell-based, Escherichia coli; conditions: MHB II, 10^6 CFU/ml, 37 °C, 24 h, triplicate
Outline: as §1

[15] = tested on: A. baumannii IB010; assay: Minimum bactericidal concentration; assay type: cell-based, Acinetobacter baumannii; conditions: lowest concentration reducing at least 99.9 % of growth, plated on LB, 37 °C, 24 h, triplicate
[16] = tested on: Galleria mellonella larvae; assay: In vivo toxicity in Galleria mellonella larvae; conditions: G. mellonella larvae, 50 µg/larvae (10 μl of 5 mg/ml), 30 °C, N=10 per group
Outline: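 Sixth-instar Galleria mellonella larvae (200–300 mg) were held in sawdust at 4 °C until use. Groups of ten were injected with 10 μl of test compound, colistin or 0.9 % NaCl saline control into the second rear proleg, then kept at 30 °C.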

[17] = tested on: 11 bacterial strains (S. aureus, P. aeruginosa, A. baumannii, K. pneumoniae, E. coli); assay: Antimicrobial activity screening, summary over groups of strains; assay type: cell-based; conditions: 50 µg/ml screen; all strains, Gram-negative and Gram-positive
[18] = tested on: S. aureus ATCC 29,213; assay: MIC, broth microdilution; assay type: cell-based, Staphylococcus aureus; conditions: MHB II, 10^6 CFU/ml, 37 °C, 24 h, triplicate
Outline: as §1

[19] = tested on: A. baumannii IB010; assay: MIC, broth microdilution; assay type: cell-based, Acinetobacter baumannii; conditions: MHB II, 10^6 CFU/ml, 37 °C, 24 h, triplicate
Outline: as §1

[20] = tested on: K. pneumoniae ATCC 43,816; assay: MIC, broth microdilution; assay type: cell-based, Klebsiella pneumoniae; conditions: MHB II, 10^6 CFU/ml, 37 °C, 24 h, triplicate
Outline: as §1

[21] = tested on: P. aeruginosa ATCC 27,853; assay: Minimum bactericidal concentration; assay type: cell-based, Pseudomonas aeruginosa; conditions: lowest concentration reducing at least 99.9 % of growth, plated on LB, 37 °C, 24 h, triplicate
[22] = tested on: K. pneumoniae CG258; assay: MIC, broth microdilution; assay type: cell-based, Klebsiella pneumoniae; conditions: MHB II, 10^6 CFU/ml, 37 °C, 24 h, triplicate
Outline: as §1

[23] = tested on: S. aureus MRSA USA 300; assay: Minimum bactericidal concentration; assay type: cell-based, Staphylococcus aureus; conditions: lowest concentration reducing at least 99.9 % of growth, plated on LB, 37 °C, 24 h, triplicate
[24] = tested on: S. aureus MRSA USA 300; assay: MIC, broth microdilution; assay type: cell-based, Staphylococcus aureus; conditions: MHB II, 10^6 CFU/ml, 37 °C, 24 h, triplicate
Outline: as §1

[25] = tested on: K. pneumoniae CG258; assay: Minimum bactericidal concentration; assay type: cell-based, Klebsiella pneumoniae; conditions: lowest concentration reducing at least 99.9 % of growth, plated on LB, 37 °C, 24 h, triplicate
[26] = tested on: P. aeruginosa (ST175–1); assay: MIC, broth microdilution; assay type: cell-based, Pseudomonas aeruginosa; conditions: MHB II, 10^6 CFU/ml, 37 °C, 24 h, triplicate
Outline: as §1

SMILES: CC[C@@H](C)[C@@H](NC(=O)[C@@H](CCCCN)NC(=O)[C@@H](CCCCN)NC(=O)[C@@H](Cc1ccccc1)NC(=O)[C@@H](CC(C)C)NC(=O)[C@@H](CCCCN)NC(=O)[C@H](N)CCCCN)C(=O)N[C@H](CC(C)C)C(=O)N[C@H](CCCNC(=N)N)C(=O)N[C@H](Cc1ccc(O)cc1)C(=O)N[C@H](CC(C)C)C(N)=O [BP607, reference compound]
- MBC [1]: 12.5 µg/mL (≈ 8.63 µM)
- MBC [2]: 12.5 µg/mL (≈ 8.63 µM)
- MIC [3]: 6.25 µg/mL (≈ 4.31 µM)
- MBC [4]: 50 µg/mL (≈ 34.5 µM)
- MIC [5]: 6.25 µg/mL (≈ 4.31 µM)
- MBC [6]: 6.25 µg/mL (≈ 4.31 µM)
- Hemolysis [7]: 42%
- MBC [8]: 6.25 µg/mL (≈ 4.31 µM)
- bactericidal activity in time-kill assay ([9]; peptide at 2× MIC): bactericidal
- bactericidal activity in time-kill assay ([9]; peptide at the MIC): maintained this bactericidal effect
- MIC [10]: 3.13 µg/mL (≈ 2.16 µM)
- MBC [11]: 6.25 µg/mL (≈ 4.31 µM)
- MBC [12]: 100 µg/mL (≈ 69 µM)
- MIC [13]: 25 µg/mL (≈ 17.3 µM)
- MIC [14]: 12.5 µg/mL (≈ 8.63 µM)
- MBC [15]: 50 µg/mL (≈ 34.5 µM)
- mortality after 24h [16]: 80%
- growth inhibition of all the strains [17]: ≈ 90%
- MIC [18]: 50 µg/mL (≈ 34.5 µM)
- MIC [19]: 25 µg/mL (≈ 17.3 µM)
- MIC [20]: 12.5 µg/mL (≈ 8.63 µM)
- MBC [21]: 25 µg/mL (≈ 17.3 µM)
- MIC [22]: 12.5 µg/mL (≈ 8.63 µM)
- MBC [23]: 50 µg/mL (≈ 34.5 µM)
- MIC [24]: 50 µg/mL (≈ 34.5 µM)
- MBC [25]: 12.5 µg/mL (≈ 8.63 µM)
- MIC [26]: 50 µg/mL (≈ 34.5 µM)
